# Screening results from PubChem BioAssay.
# Many of the other results were omitted from the sample, so hits are more common in it than they were.
# CHOP inh: blocks CHOP induction under ER stress; AID 2732; inhibition, % at 10 µM; CHO-K1 CHOP-promoter luciferase, tunicamycin-induced, 15-18 h; 220,000 compounds, 3.8% hits;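 active = compounds that reduced the stress-induced luciferase reporter signal by more than about 70% of percent inhibition, limit read from the data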;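 also: 0% = tunicamycin plus vehicle and 100% = wells without tunicamycin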
# XBP1 UPR activ: adaptive UPR (XBP1) activation; 330,000 compounds, 0.33% hits; CHO-XBP1 luciferase reporter, IRE1-XBP1 UPR activation, luminescence; percent of tunicamycin response, DMSO as zero; activation, % at 20 µM;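 active = versus positive control, 20 µM dose yields 30% or more activation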;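 also: 100% = tunicamycin at 10 µg/mL and 0% = DMSO only wells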
#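 Material: CHO cell line with stable XBP1 luciferase reporter; schedule: 16-18 h cell attachment at 37 °C, then 6 h compound exposure; signal: glow luminescence from Steady-Glo reagent; medium: serum-containing F12 medium, 10% FBS; benchmarks: tunicamycin 10 µg/mL and vehicle-only wells; read-out: percent activation relative to tunicamycin reference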
# Tb MetRS inh: blocks T. brucei methionyl-tRNA synthetase activity | AID 624268 | inhibition, % at 11.9 µM | purified T. brucei MetRS, ATP depletion, Kinase-Glo luminescence | 360,000 compounds, 0.4% hits;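 active = inhibition above a per-plate cutoff of the control wells' mean inhibition plus 3 SD, cut at about 5.5% in these data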;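 also: 0% = DMSO wells median and 100% = median of wells with control inhibitor compound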
#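 Test system: purified T. brucei MetRS enzyme. Also added: ATP, methionine and E. coli bulk tRNA substrates. Compound: 11.9 µM single point. Schedule: 15 min enzyme-compound preincubation, 2 h reaction, 10 min detection, 25 °C. Signal: luciferase luminescence of residual ATP, Kinase-Glo. Evaluation: percent inhibition versus plate control medians. Controls: DMSO wells, low control.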
# V-ATPase pHluor: yeast V-ATPase proton transport regulation by pHLuorin. S. cerevisiae, pHLuorin cytosolic pH fluorescence. response, % at 10 µM. 350,000 compounds, 0.37% hits. AID 504577; in the data active = response mostly above about 7.3%, no sharp cut-off; inactive = mostly below about 5.4%; also: actives read high
# CHOP UPR activ: apoptotic UPR (CHOP) activation | CHO-CHOP luciferase reporter, luminescence; percent of tunicamycin response over DMSO baseline | activation, % at 10 µM | 330,000 compounds, 0.34% hits | AID 449763;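 active = at 10 µM dose, activation of 40% or more, normalized to positive control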;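 also: 100% = tunicamycin at 10 µg/mL and 0% = DMSO alone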
#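 System: CHO CHOP reporter cells. Amount: 500 cells per well. Buffer or medium: F12 medium, 10% FBS. Compound dosing: one dose, 10 µM in 0.5% DMSO. Incubation: 6 h compound exposure at 37 °C after overnight seeding. Technique: Steady-Glo luciferase luminescence. Benchmarks: tunicamycin and DMSO controls.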
# * hit, by the source's call; / = no result shown.
SMILES,CHOP inh,XBP1 UPR activ,Tb MetRS inh,V-ATPase pHluor,CHOP UPR activ
CCCS(=O)(=O)N1CCCC(C(=O)NCCc2cccc(C)c2)C1 (stereo not drawn),/,-6,0,2,-1
Cc1ccc(C(=O)C=CC=Cc2ccccc2)cc1,/,/,0,-2,/
Cc1ccc(NC(=S)N/N=C/c2ccc(Cl)c([N+](=O)[O-])c2)cc1,80*,0,-1,-1,0
CC(C)(C)CC(C)(C)NC(=O)Nc1cccc([N+](=O)[O-])c1,80*,2,0,-4,-2
CCCCCCN1CC(O)=C(c2nc3ccccc3[nH]2)C1=N,84*,0,-2,13*,-1
Clc1cccc(COn2c(-c3ccc(Cl)cc3Cl)nc3ncccc32)c1,74*,-2,0,-1,0
CSc1ncccc1C(=O)Nc1ccccc1N1CCOCC1,/,2,0,1,1
CCCN(c1ccc(C(C)C)cc1)S(=O)(=O)c1c(C)noc1C,76*,-1,0,-5,-1
CC(C)c1cc(C(=O)N2CCN(C(c3ccccc3)c3ccccc3)CC2)no1,82*,-5,-1,3,0
O=C(CN1CCN(c2ccccc2O)CC1)Nc1cc([N+](=O)[O-])ccc1Cl,83*,-3,0,0,-2
Cc1ccccc1OCC(=O)Nc1nnc(-c2ccco2)s1,4,0,0,-1,1
COc1ccc(OC)c(CN2C(=O)CN(S(C)(=O)=O)CC2(C)C(=O)Nc2c(C)cccc2C)c1 (stereo not drawn),/,/,0,/,/
CC(C)(C)c1ccc(Oc2ccc(N)cn2)cc1,88*,-3,0,0,-5
Cc1cc(C)n2nc(-c3sccc3-n3c(C)ccc3C)cc2n1,76*,2,-1,-2,0
Nc1nc(CN2CCN(c3ccccc3)CC2)nc(N2CCCc3ccccc32)n1,16,-3,0,0,-2
CCOc1ccc(CCNC(=O)CSc2cc(=O)n(C)c3cc(Cl)ccc23)cc1OCC,11,-3,0,2,4
O=C(Cc1ccc(NC(=O)C2CCN(C(=O)CCc3ccccc3)CC2)cc1)Nc1ccc(C(=O)N2CCOCC2)cc1,/,/,-1,-2,/
CCc1cc2c(=O)c(-c3nc(C)cs3)coc2cc1OC(C)C(=O)NCCO (stereo not drawn),13,2,-1,-1,5
O=C(CCN1C(=O)/C(=C/c2ccc(Cl)cc2)SC1=S)Nc1cccc(C(=O)O)c1,/,-3,0,3,2
CC(C)(C)OC(=O)N1CCC(c2cc(=O)n3[nH]c(-c4ccc(Cl)cc4)cc3n2)CC1,70*,-1,0,-2,-1
CC(C)OC(=O)c1cccc2c1C(=O)c1ccccc1-2,15,4,0,-1,4
Cc1ccc([N+](=O)[O-])cc1-c1ccc(/C=N\n2nnnc2N)o1,90*,0,0,-1,0
O=C(COC(=O)c1cc(C(F)(F)F)cc(C(F)(F)F)c1)NCc1ccc(Cl)cc1,73*,4,0,0,0
CC(=O)N1c2ccccc2N=C(c2ccc3c(c2)OCO3)C1C(=O)NCc1ccccc1 (stereo not drawn),/,/,0,/,/
Nc1nonc1-n1nnc(C(=O)N/N=C/c2ccc(OCc3ccccc3)cc2)c1COc1ccc(F)cc1,41,17,1,4,1
SMILES,CHOP inh,XBP1 UPR activ,Tb MetRS inh,V-ATPase pHluor,CHOP UPR activ
Oc1ccc(/C=N/N(Cc2ccccc2)c2ccccc2)c(O)c1O,80*,/,-1,3,/
Cc1cccc(N(C(=O)CCC(=O)Nc2cc(C)on2)C(C(=O)NC2CCCC2)c2ccccc2)c1 (stereo not drawn),/,-5,0,-1,0
CCOC(=O)c1c(NC(=S)NC(=O)c2ccc(Cn3cc(Cl)cn3)o2)sc2c1CCC(C)C2 (stereo not drawn),77*,13,0,0,8
COc1ccc(/C(C)=N/NC(=O)C(NC(=O)c2ccccc2)c2n[nH]c(=O)c3ccccc23)c(OC)c1 (stereo not drawn),-8,6,0,1,1
N#Cc1cn(CCOc2ccccc2F)c2ccccc12,74*,4,0,2,3
CC(=O)N1c2ccccc2C(C)(c2ccccc2)CC1(C)C (stereo not drawn),36,-1,0,4,0
Cn1c(SCC(=O)Nc2ccc(F)cc2)nc2c([nH]c3ccccc32)c1=O,85*,26,0,-1,10
Cc1cc(OCC(F)(F)C(F)(F)C(F)(F)C(F)(F)C(F)(F)C(F)F)nc(N)n1,91*,-2,0,4,-1
COc1ccc(CN2CCNC(=O)C2CC(=O)NCc2csc(C)n2)c(F)c1 (stereo not drawn),/,-1,0,-6,0
COc1ccc(C(CC(=O)c2ccc3c(c2)OCO3)C(=O)O)cc1OC (stereo not drawn),/,/,0,-2,/
COc1ccc(O)c(C(=O)CC(=O)c2cccnc2)c1,/,/,0,3,/
Cc1cccc(C)c1N1CCN(C(c2cc3ccccc3o2)c2nnnn2C(C)(C)C)CC1 (stereo not drawn),/,/,-1,/,/
O=C(O)c1ccc2c(=O)n(-c3ccccc3)c(=S)[nH]c2c1,-18,0,-1,2,0
CCOC(=O)C1=CCN(S(=O)(=O)c2ccccc2Cl)C1c1cccc(Br)c1 (stereo not drawn),/,/,0,/,/
COC(=O)Sc1nnc(-c2ccc(Br)cc2)o1,91*,-3,/,/,0
Cc1ccc2nc(/C=C/c3cccc(F)c3)ccc2c1,96*,0,0,1,1
Cc1cccc(COc2ccc(/C=N/NC(=O)c3nnn(-c4nonc4N)c3COc3ccc(F)cc3)cc2)c1,29,37*,0,-2,7
C=C(C)COc1ccc(-c2nc(N)ncc2-c2ccc(OC)cc2)c(O)c1,103*,/,/,/,/
CC(C)Cc1nc2ccccc2n1CCc1ccccc1,-6,-4,0,-3,-2
O=C(Nc1ccccc1)Nc1ccc(Br)cc1F,57,4,0,-3,5
Cn1ncc2cc3c(Nc4ccc(Cl)cc4)cccc3nc21,/,/,1,/,/
Cc1cc(C)c(S(=O)(=O)Nc2cccc(-n3cnnn3)c2)c(C)c1,/,-3,2,2,0
O=C(COC(=O)c1ccc(Cl)c([N+](=O)[O-])c1)NC1CCCC1,/,-2,-1,2,2
COc1cc(C(=O)O/N=C2\C=CC(=O)C=C2C)cc(OC)c1OC,94*,-4,1,-1,12
CC(=C/c1ccc(C(C)C)cc1)/C=N/NC(=O)CSc1ccccn1,92*,2,-1,-2,3
CC1(C(=O)NS(=O)(=O)c2ccc(Cl)cc2)CCN1C(=O)c1ccccc1CCc1ccccc1 (stereo not drawn),/,/,0,/,/
